# From ChEMBL document CHEMBL3774372, “Design, physico-chemical properties and biological evaluation of some new N-[(phenoxy)alkyl]- and N-{2-[2-(phenoxy)ethoxy]ethyl}aminoalkanols as anticonvulsant agents” (Bioorg Med Chem, 2016)
# Calls of active or inactive are those of the source. The rule behind the calls is not given here.
# Tests used:
# Rattus norvegicus [1] = experiment: Anticonvulsant activity in pilocarpine-induced status epilepticus Sprague-Dawley rat model at 30 mg/kg, ip after […] during post stage 3 seizure; type: functional, organism-based
# Rattus norvegicus [2] = experiment: Anticonvulsant activity in pilocarpine-induced status epilepticus Sprague-Dawley rat model at 100 mg/kg, ip after 4 hrs during post stage 3 seizure; type: functional, organism-based
# How it was run: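 Rats given pilocarpine 50 mg/kg ip and observed to first convulsive seizure (Racine stage 3–5, time zero); test drug then given ip in 0.5% methylcellulose. Efficacy = halting further stage 3–5 convulsive seizures; scored protected/tested, time after first stage 3 seizure.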
# [3] = biological target: Neuropeptide Y receptor type 2 (Homo sapiens) (UniProt P49146); experiment: Displacement of [125I]peptide YY from neuropeptide Y2 receptor in human KAN-TS cells at 10^-5 M; type: cell-based
# How it was run: (§1)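 Radioligand binding screen run at a single test concentration of 10^-5 M. Each target used its stated receptor source (human recombinant CHO or HEK-293 cells, endogenous cell lines, or rat tissue membranes) with the listed radioligand.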
# [4] = Ratio of drug level in brain to plasma in CD1 mouse at 1 mg/kg, iv administered as single dose measured after 240 mins by LC/ESI-MS/MS analysis; type: ADME, organism-based; details: brain and plasma, read-out: BPR
# [5] = Ratio of drug level in brain to plasma in CD1 mouse at 1 mg/kg, iv administered as single dose measured after 120 mins by LC/ESI-MS/MS analysis; type: ADME, organism-based; details: brain and plasma, read-out: BPR
# Mus musculus [6] = experiment: Neurotoxicity in mouse at 30 mg/kg, ip after 0.5 hrs by rotarod test; type: toxicity, organism-based; details: in vivo
# How it was run: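 Mice were dosed ip with compound suspended in 0.5% methylcellulose. Rotarod: a 1 in. knurled rod turning at 6 rpm. Neurotoxicity was scored as failure to stay on the rod for at least 1 min in each of three trials. Results are given as the number of animals affected out of the number tested.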
# [7] = Neurotoxicity in ip dosed mouse after […] by rotarod test; type: toxicity, organism-based; details: in vivo
# Mus musculus [8] = experiment: Analgesic activity in mouse assessed as reduction in AUC of formalin-induced licking time during inflammatory phase at 13 mg/kg, ip relative to control; type: functional
# How it was run: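 Formalin injected into a mouse hindlimb; total licking time taken as pain intensity. Compound given ip at 13 mg/kg as a suspension in 0.5% methylcellulose; vehicle-only animals served as controls.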
# Rattus norvegicus [9] = experiment: Toxicity in pilocarpine-induced status epilepticus Sprague-Dawley rat model assessed as average weight change at 100 mg/kg, ip measured 24 hrs post first stage 3 seizure; type: organism-based; details: in vivo
# Vibrio harveyi = experiment: Mutagenicity in Vibrio harveyi BB7XM assessed as number of colonies after 48 hrs (reference value: 14 no_unit); type: ADME, organism-based; details: in vivo
# How it was run: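 Vibrio harveyi mutagenicity test: test compound was added to exponentially growing cultures (A600 = 0.1, 30 °C) and grown to OD600 0.3–0.4. Then 5 × 10^6 cells were plated on BOSS agar with neomycin (final 100 µg/mL) and incubated 48 h at 30 °C. Neomycin-resistant colonies were counted. Triplicate; controls were water, DMSO and NQNO 40 ng/mL.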
# Mus musculus [10] = experiment: AUC (0 to infinity) in CD1 mouse plasma at 1 mg/kg, iv measured up to 240 mins by LC/ESI-MS/MS analysis; type: ADME, organism-based; set-up: dose 1 mg/kg, time infinity, route intravenous; details: in vivo, 4 h
# Mus musculus [11] = experiment: Half life in CD1 mouse plasma at 12.92 mg/kg, ig measured up to 240 mins by LC/ESI-MS/MS analysis; type: ADME, organism-based; details: in vivo, po, 4 h
# [12] = Ratio of drug level in brain to plasma in CD1 mouse at 12.92 mg/kg, ig administered as single dose measured after 15 mins by LC/ESI-MS/MS analysis; type: ADME, organism-based; details: brain and plasma, po, read-out: BPR
# [13] = Ratio of drug level in brain to plasma in CD1 mouse at 12.92 mg/kg, ip administered as single dose measured after 240 mins by LC/ESI-MS/MS analysis; type: ADME, organism-based; details: brain and plasma, read-out: BPR
# in vitro [14] = details: mouse, liver microsomes
# in vitro [15] = details: mouse, liver microsomes; remark: listed apart in the source
# Mus musculus [16] = experiment: Anticonvulsant activity in mouse assessed as protection against 6 Hz psychomotor seizure at 20 mg/kg, ip after 0.5 hrs; type: functional, organism-based
# How it was run: (§2)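 Suspension in 0.5% methylcellulose given ip to mice; corneal stimulation with 0.2 ms monopolar rectangular pulses at 6 Hz for 3 s from a constant current device, mice restrained then released to observation cage. Protected if normal exploratory behaviour resumed within 10 s of stimulation. Scored as protected/tested, 4 mice per group.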
# Mus musculus [17] = experiment: Anticonvulsant activity in mouse assessed as protection against 6 Hz psychomotor seizure at 20 mg/kg, ip after 2 hrs; type: functional, organism-based; how it was run: as §2
# Rattus norvegicus [18] = experiment: Anticonvulsant activity in rat assessed as protection against maximal electric shock-induced seizures at 30 mg/kg, ip measured after […]; type: functional, organism-based
# Rattus norvegicus [19] = experiment: Anticonvulsant activity in rat assessed as protection against maximal electric shock-induced seizures at 30 mg/kg, ip measured after 0.5 hrs; type: functional, organism-based
# How it was run: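 Rats dosed ip or orally as 0.5% methylcellulose suspension; maximal electroshock at listed time. Protection = abolition of hindlimb tonic extension; 4 rats per group, scored protected/tested.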
# Rattus norvegicus [20] = experiment: Anticonvulsant activity in rat assessed as protection against maximal electric shock-induced seizures at 30 mg/kg, po measured after […]; type: functional, organism-based
# [21] = biological target: Melatonin receptor type 1A (Homo sapiens) (UniProt P48039); experiment: Displacement of [125I]2-iodomelatonin from human recombinant ML1A receptor expressed in CHO cells at 10^-5 M; type: cell-based; how it was run: as §1
# Melatonin receptor type 1A (Homo sapiens), sequence (P48039 whole entry): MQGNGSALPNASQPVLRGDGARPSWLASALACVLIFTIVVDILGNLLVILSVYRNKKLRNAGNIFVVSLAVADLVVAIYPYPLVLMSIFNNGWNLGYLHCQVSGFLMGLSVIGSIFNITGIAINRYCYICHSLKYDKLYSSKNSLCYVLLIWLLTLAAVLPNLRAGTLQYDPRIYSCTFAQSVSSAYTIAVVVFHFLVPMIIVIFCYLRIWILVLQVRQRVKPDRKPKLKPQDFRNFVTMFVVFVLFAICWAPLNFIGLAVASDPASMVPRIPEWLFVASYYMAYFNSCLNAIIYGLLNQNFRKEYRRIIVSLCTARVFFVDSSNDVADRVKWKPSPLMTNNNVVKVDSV
# Neuropeptide Y receptor type 2 (Homo sapiens), sequence (P49146 whole entry): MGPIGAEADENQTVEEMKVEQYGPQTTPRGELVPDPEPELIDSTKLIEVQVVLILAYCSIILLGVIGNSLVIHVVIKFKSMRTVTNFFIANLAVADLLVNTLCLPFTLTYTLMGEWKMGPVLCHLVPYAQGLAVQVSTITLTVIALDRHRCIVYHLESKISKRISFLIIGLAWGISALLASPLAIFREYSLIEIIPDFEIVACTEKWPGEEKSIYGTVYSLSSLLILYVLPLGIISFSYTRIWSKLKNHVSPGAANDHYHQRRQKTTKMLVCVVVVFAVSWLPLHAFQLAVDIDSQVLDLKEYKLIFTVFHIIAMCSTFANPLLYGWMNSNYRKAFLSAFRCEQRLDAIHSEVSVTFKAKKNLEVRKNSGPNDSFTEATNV
structure (smiles),measurement,setting,value
Cc1cccc(C)c1OCCOCCN[C@H](C)CO,Activity,Rattus norvegicus [1],inactive
same,Activity,Rattus norvegicus [2],inactive
same,inhibition,[3],-5.1%
Cc1cccc(C)c1OCCOCCN[C@H](C)CO.Cl,Kp at 4 h,[4],2.98
same,Kp at 2 h,[5],6.66
same,Activity,Mus musculus [6],Non-toxic
same,TD50 at […],[7],33.3 mg/kg
same,inhibition in vivo at 13 mg/kg,Mus musculus [8],81.1%
same,Activity,Rattus norvegicus [9],17.5 g
same,Activity,Vibrio harveyi,18
same,AUC,Mus musculus [10],1030 ng·h/mL
same,t1/2,Mus musculus [11],29.1 min
same,Kp at […],[12],2.67
same,Kp at 4 h,[13],1.94
same,half-life at 20 µM,in vitro [14],37 min
same,microsomal CLint at 20 µM,in vitro [15],47 µL/min/mg
Cc1cccc(C)c1OCCOCCN[C@@H](C)CO,Activity,Mus musculus [16],inactive
same,Activity,Mus musculus [17],inactive
same,Activity,Rattus norvegicus [18],Active
same,Activity,Rattus norvegicus [19],Active
same,Activity,Rattus norvegicus [20],inactive
same,inhibition,[21],-7.5%
